The source made the active and inactive calls.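 The calls were made as follows: active = at 10 µM, induced P-selectin expression inhibited by 50% or more; inactive = less than 50% inhibition.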
Each compound was assayed on human washed platelets, SFLLRN-induced P-selectin, flow cytometry (assay: reduced P-selectin exposure on PAR1-stimulated platelets – cell-based, human washed platelets, flow cytometry, dry powder, single point (AID 493031)). Settings: at 10 µM; hits give high values.
Outline: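 Material: washed platelets from individual donors; Also added: SFLLRN stimulation; Dosing: compound at 10 µM; Timing: 20 min compound pretreatment, 15 min SFLLRN activation, 20 min antibody staining; Measured by: flow cytometry, PE anti-P-selectin staining.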
For `CCCC(=O)Nc1cccc(NC(=O)c2cnc3ccccc3c2)c1`, the inhibition was 10.4% (inactive).
`CCCC(=O)Nc1cccc(NC(=O)c2ccccc2F)c1` gave an inhibition of 97.4%.
For `CCCC(=O)Nc1cccc(NC(=O)c2ccc(S(C)(=O)=O)cc2)c1`, the inhibition was 9.82% (inactive).
`CCCC(=O)Nc1cccc(NC(=O)c2cccc(-c3ccccc3)c2)c1` was tested, and the inhibition was 94.4%.
In the case of `CCCC(=O)Nc1cccc(NC(=O)c2cccnc2)c1`, the inhibition is reported as 4.33% (inactive).
`CCCC(=O)Nc1cccc(NC(=O)c2cccc(NC(C)=O)c2)c1` was tested, and the inhibition was 41% (inactive).
Compound `O=C(Nc1ccccc1)c1ccccc1Br` has an inhibition of 98.5%.
With `CCCC(=O)Nc1cccc(NC(=O)c2ccc(C(F)(F)F)cc2)c1` the inhibition was 21% (inactive).
`CCCC(=O)Nc1cccc(NC(=O)c2cccc(Cl)c2)c1` showed an inhibition of 94.1%.
In the case of `CCCC(=O)Nc1cccc(NC(=O)c2ccccc2Cl)c1`, the inhibition is reported as 98.3%.
With `CCCC(=O)Nc1cccc(NC(=O)c2ccc(C)cc2)c1` the inhibition was 21.8% (inactive).
With `CCCC(=O)Nc1cccc(NC(=O)c2cccc([N+](=O)[O-])c2)c1` the inhibition was 50.7%.
In the case of `CCCC(=O)Nc1cccc(NC(=O)c2cccc(Oc3ccccc3)c2)c1`, the inhibition is reported as 92%.
`CCCC(=O)Nc1cccc(NC(=O)c2ccc(Cl)cc2)c1` was tested, and the inhibition was 73.9%.
In the case of `CCCC(=O)Nc1cccc(NC(=O)c2cccc(S(C)(=O)=O)c2)c1`, the inhibition is reported as 23.9% (inactive).
In the case of `CCCC(=O)Nc1cccc(NC(=O)c2ccccc2C)c1`, the inhibition is reported as 95.8%.
In the case of `CCCC(=O)Nc1cccc(NC(=O)c2ccccc2OC)c1`, the inhibition is reported as 46.1% (inactive).
In the case of `CCCC(=O)Nc1cccc(NC(=O)c2ccc(F)cc2)c1`, the inhibition is reported as 56.9%.
For `CCCC(=O)Nc1cccc(NC(=O)c2ccco2)c1`, the inhibition was 30.5% (inactive).
`CCCC(=O)Nc1cccc(NC(=O)c2ccc(OC)cc2)c1` was tested, and the inhibition was 15.3% (inactive).
With `CCCC(=O)Nc1cccc(NC(=O)c2cccc(C#N)c2)c1` the inhibition was 66.7%.

Source: PubChem BioAssay AID493031 (Broad Institute, 2011)
